Reference: ChEMBL document CHEMBL1153518 (J Med Chem, 2009)

How the values were obtained:
[1] = system: Human alphaherpesvirus 1; assay: Antiviral activity against acyclovir […]-resistant thymidine kinase-deficient HSV1 KOS infected in HEL cells assessed as inhibition of virus-induced cytopathicity; assay type: functional, organism-based; conditions: Human alphaherpesvirus 1, KOS
How it was run: (§1)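 Confluent human embryonic lung fibroblast monolayers inoculated with 100 CCID50 virus. After 1–2 h adsorption, residual virus was removed and cultures were incubated with varying compound concentrations. Cytopathicity was scored once untreated infected controls reached full cytopathicity.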

[2] = Cytotoxicity against HEL cells assessed as concentration required to cause alteration in cell alteration by microscopically; assay type: cell-based; conditions: human
[3] = system: CCRF-CEM; assay: Cytotoxicity against human CEM cells assessed as decrease in cell viability; assay type: cell-based
[4] = system: Human alphaherpesvirus 1; assay: Antiviral activity against HSV1 KOS infected in HEL cells assessed as inhibition of virus-induced cytopathicity; assay type: functional, organism-based; conditions: Human alphaherpesvirus 1, KOS; how it was run: as §1
[5] = system: Human immunodeficiency virus 2; assay: Antiviral activity against HIV2 ROD infected in human CEM cells assessed as inhibition of virus-induced cytopathicity after 4 days; assay type: functional, organism-based; conditions: Human immunodeficiency virus 2, ISOLATE ROD, CCRF-CEM, 96 h
How it was run: (§2)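 Human CEM cells (~3 × 10^5 cells/mL) infected with 100 CCID50 per mL of HIV-1(IIIB) or HIV-2(ROD), then seeded into wells holding compound dilutions. Incubated 4 days at 37°C. Giant cell formation was scored microscopically.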

[6] = system: Human alphaherpesvirus 2; assay: Antiviral activity against HSV2 G infected in HEL cells assessed as inhibition of virus-induced cytopathicity; assay type: functional, organism-based; conditions: Human alphaherpesvirus 2, strain G; how it was run: as §1
[7] = system: Human immunodeficiency virus 1; assay: Antiviral activity against HIV1 3B/Lai infected in human CEM cells assessed as inhibition of virus-induced cytopathicity after 4 days; assay type: functional, organism-based; conditions: Human immunodeficiency virus 1, 3B/Lai, CCRF-CEM, 96 h; how it was run: as §2
[8] = system: HEL; assay: Cytotoxicity against HEL cells assessed as inhibition of cell proliferation; assay type: cell-based; conditions: Homo sapiens
[9] = system: MT4; assay: Cytotoxicity against human MT4 cells assessed as decrease in cell viability; assay type: cell-based
How it was run: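 MT-4 viability was measured by automated propidium iodide-based cell counting, enumerating total and dead cells in untreated and compound-treated cultures.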

[10] = system: Human immunodeficiency virus 1; assay: Antiviral activity against HIV1 3B/Lai infected in human MT4 cells assessed as suppression of p24 production after 3 days; assay type: functional, organism-based; conditions: Human immunodeficiency virus 1, 3B/Lai, MT4, 72 h
How it was run: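 MT-4 cells (1 × 10^4 cells/mL) in fresh medium infected with X4LAI.04 stock, 10 μL (0.7 ng p24) per mL of cell suspension. Mixed with medium carrying compound dilutions and kept at 37°C. After 3 days, p24 was measured in culture supernatants.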

[11] = system: MT4; assay: Cytotoxicity against human MT4 cells assessed as inhibition of cell proliferation; assay type: cell-based

Compound	EC50 [1] [µM]	MCC [2] [µM]	IC50 [3] [µM]	EC50 [4] [µM]	EC50 [5] [µM]	EC50 [6] [µM]	EC50 [7] [µM]	IC50 [8] [µM]	IC50 [9] [µM]	EC50 [10] [µM]	CC50 [11] [µM]
C[C@@H](NP(=O)(OCCOCn1cnc2c(=O)[nH]c(N)nc21)Oc1ccccc1)C(=O)OCc1ccccc1 (some centres not stated)	23	> 100	≥ 250	2	> 250	1.4					
Nc1nc2c(ncn2COCCOP(=O)(Oc2ccccc2)N2CCC[C@H]2C(=O)OCc2ccccc2)c(=O)[nH]1 (some centres not stated)	> 100	> 100	> 100	> 100	> 20	> 100	> 20	> 100			
CCOC(=O)[C@H](C)NP(=O)(OCCOCn1cnc2c(=O)[nH]c(N)nc21)Oc1cccc2ccccc12 (some centres not stated)	32	> 150	32	32	42	9.5	12	> 100	12	1.7	> 150
CC(C)[C@H](NP(=O)(OCCOCn1cnc2c(=O)[nH]c(N)nc21)Oc1ccccc1)C(=O)OCc1ccccc1 (some centres not stated)	7.5	> 100	≥ 100	2	> 50	0.85	> 50				
CCOC(=O)[C@@H](NP(=O)(OCCOCn1cnc2c(=O)[nH]c(N)nc21)Oc1cccc2ccccc12)C(C)C (some centres not stated)	42	> 100	> 100	51	> 100	32	> 100				
C[C@H](NP(=O)(OCCOCn1cnc2c(=O)[nH]c(N)nc21)Oc1cccc2ccccc12)C(=O)OC(C)(C)C (some centres not stated)	> 100	> 50	> 100	> 100	> 100	50	> 100	> 100	> 150	> 150	> 150
CC(C)OC(=O)[C@H](C)NP(=O)(OCCOCn1cnc2c(=O)[nH]c(N)nc21)Oc1cccc2ccccc12 (some centres not stated)	≥ 45	> 50	36	15	12	10	6.2	> 100	72.5	5.4	> 150
COC(=O)[C@H](NP(=O)(OCCOCn1cnc2c(=O)[nH]c(N)nc21)Oc1cccc2ccccc12)C(C)C (some centres not stated)	> 100	> 100	> 100	> 100	> 100	> 100	> 100				
C[C@H](NP(=O)(OCCOCn1cnc2c(=O)[nH]c(N)nc21)Oc1ccc(F)cc1)C(=O)OCc1ccccc1 (some centres not stated)	1.5	> 100	76	0.9	> 20	0.5					
CC[C@H](C)[C@H](NP(=O)(OCCOCn1cnc2c(=O)[nH]c(N)nc21)Oc1ccccc1)C(=O)OCc1ccccc1 (some centres not stated)	1.4	> 100		1.1	> 20	1.1	> 20				
Nc1nc2c(ncn2COCCOP(=O)(NCC(=O)OCc2ccccc2)Oc2ccccc2)c(=O)[nH]1 (configuration not stated)	9	> 100	> 100	3	> 100	0.8	> 100				
CC(C)(NP(=O)(OCCOCn1cnc2c(=O)[nH]c(N)nc21)Oc1ccccc1)C(=O)OCc1ccccc1 (configuration not stated)	5.5	> 100	> 100	1.4	> 100	0.8			> 150	7	> 150
CC(C)C[C@H](NP(=O)(OCCOCn1cnc2c(=O)[nH]c(N)nc21)Oc1ccccc1)C(=O)OCc1ccccc1 (some centres not stated)	1.4	> 100	> 20	0.8	> 20	0.7	> 20		> 150	0.8	17
Nc1nc2c(ncn2COCCO)c(=O)[nH]1 [ACYCLOVIR]		> 100	> 250		> 250		> 250		> 250		> 250
